# Source: ChEMBL document CHEMBL1240524, “A focused library of protein tyrosine phosphatase inhibitors” (J Med Chem, 2010)
# Tests used:
# [1] = target: T1, Tyrosine-protein phosphatase non-receptor type 2 (Homo sapiens, UniProt P17706); assay: Inhibition of TCPTP
# T1 sequence (P17706 whole entry): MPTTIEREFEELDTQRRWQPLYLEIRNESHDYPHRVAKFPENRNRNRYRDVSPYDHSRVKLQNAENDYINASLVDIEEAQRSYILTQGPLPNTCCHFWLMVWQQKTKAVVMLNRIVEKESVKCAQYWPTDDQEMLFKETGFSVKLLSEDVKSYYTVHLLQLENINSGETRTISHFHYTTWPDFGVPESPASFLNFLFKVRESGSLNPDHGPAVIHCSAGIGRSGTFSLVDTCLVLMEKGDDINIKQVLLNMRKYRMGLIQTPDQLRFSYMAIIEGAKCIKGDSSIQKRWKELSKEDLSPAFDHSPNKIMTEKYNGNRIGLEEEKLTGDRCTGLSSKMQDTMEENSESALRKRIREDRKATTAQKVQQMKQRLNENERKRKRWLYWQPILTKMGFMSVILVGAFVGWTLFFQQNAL
# Summary of the method: (§1)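 Medium: 10% DMSO, 1 mM EDTA, 50 mM NaCl, 50 mM 3,3-dimethylglutarate, pH 7.0. Initial rates taken as absorbance at 420 nm from 30 to 150 s after mixing. IC50 derived from percent inhibition.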
# [2] = target: T2, Tyrosine-protein phosphatase non-receptor type 1 (Homo sapiens, UniProt P18031); assay: Inhibition of PTP1B; summary of the method: as §1
# T2 sequence (P18031 whole entry): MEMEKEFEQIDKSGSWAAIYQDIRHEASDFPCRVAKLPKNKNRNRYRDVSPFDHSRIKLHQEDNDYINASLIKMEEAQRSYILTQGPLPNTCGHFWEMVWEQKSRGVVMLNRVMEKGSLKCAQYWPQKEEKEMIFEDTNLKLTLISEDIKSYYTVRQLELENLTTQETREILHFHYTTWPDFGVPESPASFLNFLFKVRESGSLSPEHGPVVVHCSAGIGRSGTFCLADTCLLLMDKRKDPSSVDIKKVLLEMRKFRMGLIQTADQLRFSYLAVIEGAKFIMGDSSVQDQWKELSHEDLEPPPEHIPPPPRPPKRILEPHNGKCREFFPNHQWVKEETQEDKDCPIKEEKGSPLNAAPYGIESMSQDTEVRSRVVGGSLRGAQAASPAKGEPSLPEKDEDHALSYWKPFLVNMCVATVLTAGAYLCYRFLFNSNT
# [3] = target: T3, Tyrosine-protein phosphatase non-receptor type 7 (Homo sapiens, UniProt P35236); assay: Inhibition of HePTP
# T3 sequence (P35236 whole entry): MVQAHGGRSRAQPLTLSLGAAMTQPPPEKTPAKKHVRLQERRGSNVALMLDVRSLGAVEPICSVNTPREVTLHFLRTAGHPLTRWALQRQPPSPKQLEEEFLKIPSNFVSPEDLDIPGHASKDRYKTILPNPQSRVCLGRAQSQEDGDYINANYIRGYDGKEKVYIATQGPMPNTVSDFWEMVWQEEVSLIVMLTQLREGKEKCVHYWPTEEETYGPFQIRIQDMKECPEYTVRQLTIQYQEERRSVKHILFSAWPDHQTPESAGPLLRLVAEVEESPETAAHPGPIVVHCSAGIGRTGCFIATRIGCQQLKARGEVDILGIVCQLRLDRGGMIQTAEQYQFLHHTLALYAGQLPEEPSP
# Summary of the method: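 HePTP assayed with 4-methylumbelliferyl phosphate at 174 μM (its measured Km) at 25 °C in 10% DMSO, 1 mM EDTA, 50 mM NaCl, 50 mM 3,3-dimethylglutarate, pH 7.0. Initial rates read as fluorescence (ex 340, em 460 nm) from 0 to 150 s after mixing. IC50 derived from percent inhibition.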
# [4] = target: Secreted effector protein (Yersinia pestis, UniProt O68720); assay: Inhibition of Yersinia pestis YOpH
# Sequence of Secreted effector protein (O68720 whole entry): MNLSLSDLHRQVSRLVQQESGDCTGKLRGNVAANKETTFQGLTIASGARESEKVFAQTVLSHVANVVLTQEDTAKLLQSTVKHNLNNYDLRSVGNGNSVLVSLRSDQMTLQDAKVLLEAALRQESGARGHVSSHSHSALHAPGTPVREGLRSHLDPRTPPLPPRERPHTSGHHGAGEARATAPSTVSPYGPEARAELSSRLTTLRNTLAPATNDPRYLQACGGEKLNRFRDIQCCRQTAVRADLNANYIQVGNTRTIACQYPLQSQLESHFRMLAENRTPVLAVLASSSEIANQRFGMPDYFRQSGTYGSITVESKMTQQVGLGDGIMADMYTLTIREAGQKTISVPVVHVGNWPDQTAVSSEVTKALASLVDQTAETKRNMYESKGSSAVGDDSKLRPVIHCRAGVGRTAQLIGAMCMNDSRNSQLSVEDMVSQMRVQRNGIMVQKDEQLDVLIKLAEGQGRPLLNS
# Summary of the method: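 Phosphatase activity was read at 25 °C with p-NPP at its Km (1.7 mM). The buffer was 50 mM 3,3-dimethylglutarate pH 7.0 with 50 mM NaCl, 1 mM EDTA and 10% DMSO. Initial rates came from hydrolysis at 420 nm, 30 to 150 s after mixing. Percent inhibition was measured and IC50 values were calculated from it.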
# [5] = Selectivity ratio of IC50 for TCPTP to IC50 for PTP1B
Compound,IC50 [1],IC50 [2],IC50 [3],IC50 [4],Ratio IC50 [5]
O=C(O)C(=O)c1ccc(OCc2ccc(COc3ccc(C(=O)C(=O)O)cc3)c(C(=O)Nc3ccc(Oc4ccc(SC(F)(F)F)cc4)cc3)c2)cc1,4000 nM,1600 nM,53000 nM,50 nM,–
O=C(O)C(=O)c1ccc(OCc2ccc(COc3ccc(C(=O)C(=O)O)cc3)c(C(=O)Nc3ccc(Oc4ccccc4)cc3)c2)cc1,–,–,–,240 nM,< 2
O=C(O)C(=O)c1ccc(OCc2ccc(COc3ccc(C(=O)C(=O)O)cc3)c(C(=O)Nc3ccc(Oc4cccc(F)c4)cc3)c2)cc1,–,–,–,220 nM,–
Cc1ccc(Oc2ccc(NC(=O)c3cc(COc4ccc(C(=O)C(=O)O)cc4)ccc3COc3ccc(C(=O)C(=O)O)cc3)cc2)cc1,–,–,–,190 nM,–
O=C(O)C(=O)c1ccc(OCc2ccc(COc3ccc(C(=O)C(=O)O)cc3)c(C(=O)Nc3ccc(Oc4ccc(-c5ccccc5)cc4)cc3)c2)cc1,6500 nM,220 nM,21000 nM,30 nM,–
COc1ccc(Oc2ccc(NC(=O)c3cc(COc4ccc(C(=O)C(=O)O)cc4)ccc3COc3ccc(C(=O)C(=O)O)cc3)cc2)cc1,–,–,–,1100 nM,–
CSc1ccc(Oc2ccc(NC(=O)c3cc(COc4ccc(C(=O)C(=O)O)cc4)ccc3COc3ccc(C(=O)C(=O)O)cc3)cc2)cc1,–,–,–,110 nM,–
O=C(O)C(=O)c1ccc(OCc2ccc(COc3ccc(C(=O)C(=O)O)cc3)c(C(=O)Nc3ccc(Oc4ccc(F)cc4)cc3)c2)cc1,–,–,–,110 nM,–
N#Cc1ccc(Oc2ccc(NC(=O)c3cc(COc4ccc(C(=O)C(=O)O)cc4)ccc3COc3ccc(C(=O)C(=O)O)cc3)cc2)cc1,–,–,–,1300 nM,–
CCCCc1ccc(Oc2ccc(NC(=O)c3cc(COc4ccc(C(=O)C(=O)O)cc4)ccc3COc3ccc(C(=O)C(=O)O)cc3)cc2)cc1,–,–,–,200 nM,–
CCCCCCc1ccc(Oc2ccc(NC(=O)c3cc(COc4ccc(C(=O)C(=O)O)cc4)ccc3COc3ccc(C(=O)C(=O)O)cc3)cc2)cc1,2300 nM,1200 nM,28000 nM,90 nM,–
O=C(O)C(=O)c1ccc(OCc2ccc(COc3ccc(C(=O)C(=O)O)cc3)c(C(=O)Nc3ccc(Oc4ccc(Cl)c(Cl)c4)cc3)c2)cc1,–,–,–,210 nM,–
O=C(O)C(=O)c1ccc(OCc2ccc(COc3ccc(C(=O)C(=O)O)cc3)c(C(=O)Nc3cccc(OCc4ccccc4)c3)c2)cc1,–,–,–,100 nM,–
CCc1ccc(Oc2ccc(NC(=O)c3cc(COc4ccc(C(=O)C(=O)O)cc4)ccc3COc3ccc(C(=O)C(=O)O)cc3)cc2)cc1,3500 nM,490 nM,52000 nM,70 nM,–
O=C(O)C(=O)c1ccc(OCc2ccc(COc3ccc(C(=O)C(=O)O)cc3)c(C(=O)Nc3ccc(Oc4ccc(F)cc4F)cc3)c2)cc1,–,–,–,910 nM,–
Cc1ccccc1Oc1ccc(NC(=O)c2cc(COc3ccc(C(=O)C(=O)O)cc3)ccc2COc2ccc(C(=O)C(=O)O)cc2)cc1,–,–,–,230 nM,–
CC(C)c1ccc(Oc2ccc(NC(=O)c3cc(COc4ccc(C(=O)C(=O)O)cc4)ccc3COc3ccc(C(=O)C(=O)O)cc3)cc2)cc1,–,–,–,800 nM,–
